Test results taken from ChEMBL document CHEMBL1126604, “Synthesis and antiviral activity of 5-thien-2-yl-2'-deoxyuridine analogues” (1993).
In brackets after ≈: the same amount, converted by molar mass.

Key:
Format in all cases: functional
[1] = tested on: Cytomegalovirus; assay: Minimum inhibitory concentration required to reduce cytomegalo virus (CMV (AD-169)) virus-induced cytopathicity by 50%; details: Human betaherpesvirus 5
[2] = tested on: Cytomegalovirus; assay: Minimum inhibitory concentration required to reduce cytomegalo virus (CMV (Davis)) virus-induced cytopathicity by 50%; details: Human betaherpesvirus 5
[3] = tested on: Human alphaherpesvirus 1; assay: Minimum inhibitory concentration required to reduce herpes simplex virus-1 (HSV-1 (KOS)) virus-induced cytopathicity by 50%
[4] = tested on: Human alphaherpesvirus 1; assay: Minimum inhibitory concentration required to reduce herpes simplex virus-1 (HSV-1 (McIntyre)) virus-induced cytopathicity by 50%
[5] = tested on: Human alphaherpesvirus 2; assay: Minimum inhibitory concentration required to reduce herpes simplex virus-2 (HSV-2 (G)) virus-induced cytopathicity by 50%
[6] = tested on: Human alphaherpesvirus 2; assay: Minimum inhibitory concentration required to reduce herpes simplex virus-2 (HSV-2 (Lyons)) virus-induced cytopathicity by 50%
[7] = tested on: Human alphaherpesvirus 1; assay: Minimum inhibitory concentration required to reduce thymidine kinase deficient-HSV-1 (B2006) virus-induced cytopathicity by 50%
[8] = tested on: Human alphaherpesvirus 1; assay: Minimum inhibitory concentration required to reduce thymidine kinase deficient-HSV-1 (VMW 1837) virus-induced cytopathicity by 50%
[9] = tested on: Human alphaherpesvirus 3; assay: Minimum inhibitory concentration required to reduce TK-VZV (07-1) virus-induced cytopathicity by 50%
[10] = tested on: Human alphaherpesvirus 3; assay: Minimum inhibitory concentration required to reduce TK-VZV (YS/R) virus-induced cytopathicity by 50%
[11] = tested on: Vesicular stomatitis virus; assay: Minimum inhibitory concentration required to reduce VSV virus-induced cytopathicity by 50%
[12] = tested on: Vaccinia virus; assay: Minimum inhibitory concentration required to reduce vaccinia virus (VV) virus-induced cytopathicity by 50%; details: Orthopoxvirus vaccinia
[13] = tested on: Human alphaherpesvirus 3; assay: Minimum inhibitory concentration required to reduce Varicella-Zoster virus (VZV (Oka)) virus-induced cytopathicity by 50%
[14] = tested on: Human alphaherpesvirus 1; assay: Minimum inhibitory concentration required to reduce herpes simplex virus-1 (HSV-1 (F)) virus-induced cytopathicity by 50%
[15] = tested on: Cell line; assay: Minimum concentration required to cause a microscopically detectable alteration of cell morphology; details: Homo sapiens
In short: (§1)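 Cytotoxicity read as the minimum concentration causing a microscopically detectable alteration of normal cell morphology. Cells were human embryonic skin-muscle (E6SM) or human embryonic lung (HEL), seeded in 96-well plates.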

[16] = (§2) Minimum inhibitory concentration required to reduce virus-induced cell growth by 50%; details: Homo sapiens
[17] = tested on: Human alphaherpesvirus 2; assay: Minimum inhibitory concentration required to reduce herpes simplex virus-2 (HSV-2 (196)) virus-induced cytopathicity by 50%
[18] = tested on: Mus musculus; assay: Survival of mice after intraperitoneal infection with HSV-1 (KOS) and oral administration of 25 mg/kg at day 20
In short: (§3)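 Mice were infected intraperitoneally with HSV-1 (KOS), 10 mice per group. Drug was given by oral gavage once daily for 5 days, starting on the day of infection, at 25, 100 or 250 mg/kg per day. Vehicle was a 90:10 suspension of Sirupus Simplex and propylene glycol; the placebo group got the same syrup. Surviving mice were counted over 20 days.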

[19] = tested on: Mus musculus; assay: Survival of mice after intraperitoneal infection with HSV-1 (KOS) and oral administration of 100 mg/kg at day 0; in short: as §3
[20] = tested on: Mus musculus; assay: Survival of mice after intraperitoneal infection with HSV-1 (KOS) and oral administration of 100 mg/kg at day 12; in short: as §3
[21] = tested on: Mus musculus; assay: Survival of mice after intraperitoneal infection with HSV-1 (KOS) and oral administration of 100 mg/kg at day 20; in short: as §3
[22] = tested on: Mus musculus; assay: Survival of mice after intraperitoneal infection with HSV-1 (KOS) and oral administration of 100 mg/kg at day 3; in short: as §3
[23] = tested on: Mus musculus; assay: Survival of mice after intraperitoneal infection with HSV-1 (KOS) and oral administration of 100 mg/kg at day 6; in short: as §3
[24] = tested on: Mus musculus; assay: Survival of mice after intraperitoneal infection with HSV-1 (KOS) and oral administration of 100 mg/kg at day 9; in short: as §3
[25] = tested on: Mus musculus; assay: Survival of mice after intraperitoneal infection with HSV-1 (KOS) and oral administration of 25 mg/kg at day 0; in short: as §3
[26] = tested on: Mus musculus; assay: Survival of mice after intraperitoneal infection with HSV-1 (KOS) and oral administration of 25 mg/kg at day 12; in short: as §3
[27] = tested on: Mus musculus; assay: Survival of mice after intraperitoneal infection with HSV-1 (KOS) and oral administration of 25 mg/kg at day 3; in short: as §3
[28] = tested on: Mus musculus; assay: Survival of mice after intraperitoneal infection with HSV-1 (KOS) and oral administration of 25 mg/kg at day 6; in short: as §3
[29] = tested on: Mus musculus; assay: Survival of mice after intraperitoneal infection with HSV-1 (KOS) and oral administration of 25 mg/kg at day 9; in short: as §3
[30] = tested on: Mus musculus; assay: Survival of mice after intraperitoneal infection with HSV-1 (KOS) and oral administration of 250 mg/kg at day 0; in short: as §3
[31] = tested on: Mus musculus; assay: Survival of mice after intraperitoneal infection with HSV-1 (KOS) and oral administration of 250 mg/kg at day 12; in short: as §3
[32] = tested on: Mus musculus; assay: Survival of mice after intraperitoneal infection with HSV-1 (KOS) and oral administration of 250 mg/kg at day 20; in short: as §3
[33] = tested on: Mus musculus; assay: Survival of mice after intraperitoneal infection with HSV-1 (KOS) and oral administration of 250 mg/kg at day 3; in short: as §3
[34] = tested on: Mus musculus; assay: Survival of mice after intraperitoneal infection with HSV-1 (KOS) and oral administration of 250 mg/kg at day 9; in short: as §3
[35] = tested on: Mus musculus; assay: Survival of mice after intraperitoneal infection with HSV-1 (KOS) and oral administration of 250 mg/kg at day 6; in short: as §3
[36] = tested on: Cell line; assay: Minimum concentration required to cause a microscopically detectable alteration of human cells morphology; in short: as §1
[37] = tested on: Cell line; assay: as §2; details: Homo sapiens
In short: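 Cytotoxicity was measured as inhibition of cell growth in E6SM or HEL cells seeded in 96-well plates.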

| SMILES | MIC [1] [µg/mL] | MIC [2] [µg/mL] | MIC [3] [µg/mL] | MIC [4] [µg/mL] | MIC [5] [µg/mL] | MIC [6] [µg/mL] | MIC [7] [µg/mL] | MIC [8] [µg/mL] | MIC [9] [µg/mL] | MIC [10] [µg/mL] | MIC [11] [µg/mL] | MIC [12] [µg/mL] | MIC [13] [µg/mL] | MIC [14] [µg/mL] | MIC [15] [µg/mL] | MIC [16] [µg/mL] | MIC [17] [µg/mL] | further results |
| --- | --- | --- | --- | --- | --- | --- | --- | --- | --- | --- | --- | --- | --- | --- | --- | --- | --- | --- |
| O=c1[nH]c(=O)n([C@H]2C[C@H](O)[C@@H](CO)O2)cc1-c1cccs1 | 60 (≈ 193 µM) | 40 (≈ 129 µM) | 1.5 (≈ 4.83 µM) | 0.3 (≈ 0.967 µM) | 50 (≈ 161 µM) | 20 (≈ 64.4 µM) | > 100 | > 100 | 8 (≈ 25.8 µM) | 30 (≈ 96.7 µM) | > 100 | 20 (≈ 64.4 µM) | 3 (≈ 9.67 µM) | 0.35 (≈ 1.13 µM) | 100 (≈ 322 µM) | 45 (≈ 145 µM) | 50 (≈ 161 µM) |  |
| O=c1[nH]c(=O)n([C@H]2C[C@H](O)[C@@H](CO)O2)cc1-c1ccc(I)s1 | > 40 | > 40 | 0.04 (≈ 0.0917 µM) |  | > 40 |  | > 40 | > 40 | 10 (≈ 22.9 µM) | 40 (≈ 91.7 µM) | > 40 | > 40 | 0.07 (≈ 0.16 µM) |  | 100 (≈ 229 µM) | > 50 |  |  |
| O=c1[nH]c(=O)n([C@H]2C[C@H](O)[C@@H](CO)O2)cc1/C=C/Br [BRIVUDINE] |  |  | 0.01 (≈ 0.03 µM) | 0.01 (≈ 0.03 µM) | 70 (≈ 210 µM) | 70 (≈ 210 µM) | > 200 | 10 (≈ 30 µM) | > 40 | > 40 | > 200 | 0.2 (≈ 0.6 µM) | 0.004 (≈ 0.012 µM) | 0.02 (≈ 0.06 µM) | > 400 | > 50 | > 400 | No. of mice [18]: 3; No. of mice [19]: 10; No. of mice [20]: 8; No. of mice [21]: 7; No. of mice [22]: 9; No. of mice [23]: 9; No. of mice [24]: 8; No. of mice [25]: 10; No. of mice [26]: 3; No. of mice [27]: 10; No. of mice [28]: 10; No. of mice [29]: 4; No. of mice [30]: 10; No. of mice [31]: 10; No. of mice [32]: 9; No. of mice [33]: 10; No. of mice [34]: 10; No. of mice [35]: 10 |
| C=Cc1ccc(-c2cn([C@H]3C[C@H](O)[C@@H](CO)O3)c(=O)[nH]c2=O)s1 | > 1 | > 1 | 1 (≈ 2.97 µM) |  | > 200 |  | > 200 | > 200 | 7 (≈ 20.8 µM) | 10 (≈ 29.7 µM) | > 200 | 70 (≈ 208 µM) | 7 (≈ 20.8 µM) |  | 400 (≈ 1190 µM) | 3.5 (≈ 10.4 µM) |  |  |
| C[Si](C)(C)C#Cc1ccc(-c2cn([C@H]3C[C@H](O)[C@@H](CO)O3)c(=O)[nH]c2=O)s1 | > 10 | > 10 | 0.07 (≈ 0.172 µM) |  | > 40 |  | > 40 | > 40 | 21 (≈ 51.7 µM) | 20 (≈ 49.2 µM) | > 40 | > 40 | 0.2 (≈ 0.492 µM) |  | 100 (≈ 246 µM) | 10 (≈ 24.6 µM) |  |  |
| O=c1[nH]c(=O)n([C@H]2C[C@H](O)[C@@H](CO)O2)cc1-c1ccno1 |  |  | 20 (≈ 67.7 µM) | 2 (≈ 6.77 µM) | 300 (≈ 1020 µM) | > 400 | 300 (≈ 1020 µM) | > 400 |  | 10 (≈ 33.9 µM) | > 400 | > 400 | 0.48 (≈ 1.63 µM) | 20 (≈ 67.7 µM) |  |  | 300 (≈ 1020 µM) | MIC [36]: 20 µg/mL (≈ 67.7 µM); MIC [37]: > 50 µg/mL |
| O=c1[nH]c(=O)n([C@H]2C[C@H](O)[C@@H](CO)O2)cc1-c1ccsc1 | > 40 | > 40 | 0.3 (≈ 0.967 µM) | 0.04 (≈ 0.129 µM) | 70 (≈ 226 µM) | 70 (≈ 226 µM) | 150 (≈ 483 µM) | > 100 | 35 (≈ 113 µM) | 20 (≈ 64.4 µM) | > 100 | > 40 | 1.5 (≈ 4.83 µM) | 0.6 (≈ 1.93 µM) | > 100 | > 50 | 100 (≈ 322 µM) |  |
